From ChEMBL document CHEMBL1143619, “Synthesis and biological evaluation of aminopolyamines” (J Med Chem, 2005)

How the values were obtained:
L1210 [1] = experiment: Cellular concentration expressed in L1210 cells; type: functional, Mus musculus
L1210 [2] = experiment: Effect on spermine (SPM) levels after 48 hr treatment at 50 uM in L1210 cells; type: functional, Mus musculus
L1210 [3] = experiment: Effect on Putrescine (PUT) levels after 48 h treatment at 50 uM in L1210 cells; type: functional, Mus musculus
L1210 [4] = experiment: Effect on spermidine (SPD) levels after 48 hr treatment at 50 uM in L1210 cells; type: functional, Mus musculus
L1210 [5] = experiment: Inhibitory activity against L1210 cell growth for 48 hr; type: functional, cell-based; conditions: Mus musculus, L1210, 48 h
Summary of the method: (§1)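 Murine leukemia L1210 cells grown with nine extracellular drug concentrations (0, 0.03, 0.1, 0.3, 1.0, 3, 10, 30, 100 µM); IC50 estimated from growth curves at 48 or 96 h; mean of at least two experiments.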

L1210 [6] = experiment: Inhibitory activity against L1210 cell growth for 96h; type: functional, cell-based; conditions: Mus musculus, L1210, 96 h; summary of the method: as §1
L1210 [7] = experiment: Ability to inhibit [3H]SPD transport by L1210 cells; type: functional, cell-based, Mus musculus
Summary of the method: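 Ki from analogue inhibition of [3H]spermidine transport into murine leukemia L1210 cells, analysed as substrate-competitive inhibition; mean of at least two or three experiments.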

[8] = molecular target: T1, Ornithine decarboxylase (Mus musculus) (UniProt P00860); experiment: Effect on Ornithine Decarboxylase (ODC) activity in L1210 cells at 1 uM for 4 hr; type: functional, cell-based
T1 sequence (whole entry): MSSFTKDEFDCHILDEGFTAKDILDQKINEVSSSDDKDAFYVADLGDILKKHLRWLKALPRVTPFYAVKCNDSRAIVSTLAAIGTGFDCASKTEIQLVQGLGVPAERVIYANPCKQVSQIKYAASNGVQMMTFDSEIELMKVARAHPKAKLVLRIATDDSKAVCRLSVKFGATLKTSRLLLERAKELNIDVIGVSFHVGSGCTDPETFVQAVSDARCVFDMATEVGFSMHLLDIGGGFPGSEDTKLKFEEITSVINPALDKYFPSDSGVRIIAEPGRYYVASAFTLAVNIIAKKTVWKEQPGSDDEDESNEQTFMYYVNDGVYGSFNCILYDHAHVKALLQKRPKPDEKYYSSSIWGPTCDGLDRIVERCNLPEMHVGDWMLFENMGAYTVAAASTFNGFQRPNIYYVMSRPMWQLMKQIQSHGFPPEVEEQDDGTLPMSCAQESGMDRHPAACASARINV

[9] = molecular target: Spermidine/spermine N(1)-acetyltransferase (SAT) (Mus musculus) (UniProt Q6P8J2+P48026); experiment: Effect on Spermidine/spermine N1-acetyl transferase (SSAT) activity in L1210 cells at 10 uM for 48h; type: functional, cell-based
Chain of Spermidine/spermine N(1)-acetyltransferase (SAT) (Mus musculus) (P48026 whole entry, looked up): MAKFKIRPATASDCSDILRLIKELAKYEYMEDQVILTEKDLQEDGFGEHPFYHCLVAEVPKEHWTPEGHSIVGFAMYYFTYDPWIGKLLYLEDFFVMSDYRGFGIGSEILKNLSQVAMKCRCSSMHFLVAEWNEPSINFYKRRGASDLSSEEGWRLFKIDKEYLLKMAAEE
Chain of Spermidine/spermine N(1)-acetyltransferase (SAT) (Mus musculus) (Q6P8J2 whole entry, looked up): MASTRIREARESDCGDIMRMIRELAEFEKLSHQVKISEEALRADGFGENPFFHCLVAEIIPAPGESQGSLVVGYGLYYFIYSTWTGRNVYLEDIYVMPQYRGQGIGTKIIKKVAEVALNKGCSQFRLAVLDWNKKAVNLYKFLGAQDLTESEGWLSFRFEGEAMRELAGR

[10] = Effect on S-Adenosyl-methionine decarboxylase (AdoMetDC) activity in L1210 cells at 1 uM for 6 hr
L1210 [11] = experiment: Effect on Putrescine (PUT) levels after 48 hr treatment at 500 uM in L1210 cells; type: functional, Mus musculus
L1210 [12] = experiment: Effect on spermidine (SPD) levels after 48 hr treatment at 500 uM in L1210 cells; type: functional, Mus musculus
L1210 [13] = experiment: Effect on spermine (SPM) levels after 48 hr treatment at 500 uM in L1210 cells; type: functional, Mus musculus
L1210 [14] = experiment: Effect on spermine (SPM) levels after 48 h treatment at 150 uM in L1210 cells; type: functional, Mus musculus
L1210 [15] = experiment: Effect on Putrescine (PUT) levels after 48 hr treatment at 150 uM in L1210 cells; type: functional, Mus musculus
L1210 [16] = experiment: Effect on spermidine (SPD) levels after 48 hr treatment at 150 uM in L1210 cells; type: functional, Mus musculus

Question: For `CCNCCCNCCC(N)CNCCCNCC` (stereo not drawn), which Cellular concentration (L1210 [1]) is on record?
Answer: 3.1 nmol/10^6 cells

Question: What about the Activity (L1210 [2]) of the same compound?
Answer: 32

Question: And the Activity (L1210 [3])?
Answer: 26

Question: And the Activity (L1210 [4])?
Answer: 7

Question: What about the IC50 (L1210 [5]) of the same compound?
Answer: 8 µM

Question: What about the IC50 (L1210 [6]) of the same compound?
Answer: 0.4 µM

Question: And the Ki (L1210 [7])?
Answer: 33.7 µM

Question: And the Activity [8]?
Answer: 16%

Question: What about the Activity [9] of the same compound?
Answer: 667%

Question: And the Activity [10]?
Answer: 58%

Question: What does the source list for `FC(F)(F)CNCCCNCCCCNCCCNCC(F)(F)F`?
Answer: Activity (L1210 [11]): 87; Activity (L1210 [12]): 94; Cellular concentration (L1210 [1]): < 0.02 nmol/10^6 cells; Activity (L1210 [13]): 116; IC50 (L1210 [6]): > 100 µM; Activity [8]: 100%; Activity [9]: 97%; Activity [10]: 100%

Question: Which Cellular concentration (L1210 [1]) does the source give for `CCNCCCNCCCCNCCCNCC` [BIS(ETHYL)SPERMINE] here?
Answer: 1.78 nmol/10^6 cells

Question: What about the Activity (L1210 [14]) of the same compound?
Answer: 22

Question: And the Activity (L1210 [15])?
Answer: 0

Question: What about the Activity (L1210 [16]) of the same compound?
Answer: 0

Question: What about the Activity [10] of the same compound?
Answer: 28%
